Compounds with a hit are over-represented: about 3.2% of the library has one in this group of screens.
NR2E3 ag-1: NR2E3 (human) agonism. Q9Y5X4. GST-NR2E3/biotin-RetCOR TR-FRET, 1536-well. inhibition of corepressor binding, % at 4.78 µM. hit rate 0.12% among 320,000. AID 2300;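 active = percent inhibition above the cutoff of mean plus 3 SD of all tested compounds, set per screening campaign, cut at about 20% in these data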
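Test system – NR2E3–RetCOR corepressor complex · Quantity – NR2E3 fusion 1.35 nM · Buffer or medium – Tris pH 7.5 · Incubation – Compound–protein incubation for 5 h at 4 °C · Technique – TR-FRET, Eu(K)-anti-GST donor, streptavidin-D2 acceptor, ex 340, em 617/671 nm · Evaluation – percent inhibition of 671/617 nm emission ratio versus biotin and DMSO controls · Plate – 1536-well format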
DAX1 inh-1: blocks DAX1 repression of SF-1 activated StAR promoter; HEK293T StAR-luciferase reporter, SF-1/DAX-1 repression relief; inhibition, % at 6.8 µM; hit rate 1.1% among 370,000; AID 652010;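 active = inhibition above the mean over all tested compounds plus 3 SD, cut at about 3.6% in these data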;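 also: higher inhibition means more luminescence from relief of DAX-1 repression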
NR2E3 ag-2: agonists of human NR2E3 nuclear receptor | Q9Y5X4 | CHO-S Gal4-NCOR/VP16-NR2E3 two-hybrid, luciferase | inhibition of corepressor binding, % at 3.98 µM | hit rate 0.35% among 360,000 | AID 602229;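 active = inhibition above the mean of all tested compounds plus 3 SD, cut at about 70% in these data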;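 also: higher means lower luciferase signal from less NR2E3 corepressor binding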
DAX1 inh-2: inhibitors of human orphan nuclear receptor DAX1 (NR0B1) | AID 504766 | hit rate 0.99% among 340,000 | HEK293 Gal4-DAX1 luciferase reporter, luminescence | P51843 | inhibition, % at 6.75 µM;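 active = inhibition above the mean over all tested compounds plus 3 SD, cut at about 4.2% in these data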;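 also: inhibition shows as a rise in luminescence from relieved DAX1 repression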
Target sequence (P51843 207-470 limits assumed): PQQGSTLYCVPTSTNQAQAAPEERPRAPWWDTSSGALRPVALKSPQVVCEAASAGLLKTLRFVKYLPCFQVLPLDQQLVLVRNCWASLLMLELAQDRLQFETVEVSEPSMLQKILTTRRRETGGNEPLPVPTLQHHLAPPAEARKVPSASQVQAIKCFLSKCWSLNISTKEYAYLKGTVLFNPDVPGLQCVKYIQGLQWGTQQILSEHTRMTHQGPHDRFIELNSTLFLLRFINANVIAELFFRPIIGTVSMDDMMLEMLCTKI
JMJD2C inh: human JMJD2C demethylase inhibition. GST-JMJD2C(1-420) H3K9me3 demethylation, DELFIA europium. inhibition, % at 2.35 µM. hit rate 0.069% among 330,000. AID 2099;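 active = more than half of a compound's replicate wells show inhibition beyond 50%, single wells judged on their own value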;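 also: signal counts dimethyl H3K9 product captured on neutravidin plate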
SMARCA2 act: SMARCA2 function activation, primary screen | MG213 cells, MMTV-luciferase reporter, dexamethasone, overnight | activation, % at 9.1 µM | AID 652017 | hit rate 1% among 370,000; in the data active = activation above about 7.8%
DAX1 inh confirm: NR0B1 (human) inhibition, confirmation; shares compounds with DAX1 inh-1; HEK293T StAR-promoter luciferase reporter, SF-1/DAX-1 repression; inhibition, % at 6.8 µM; hit rate 87% among 2,400; AID 652134;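 active = inhibition above the average of every tested compound plus 3 SD, cut at about 3.8% in these data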;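 also: active compounds raise luminescence by relieving repression of the StAR reporter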
SF1 mutant ctr: counter-screen for DAX1 inhibitors: nonselective inhibitors with SF-1 AF2 mutant | shares compounds with DAX1 inh-1 | HEK293 StAR-luciferase, luminescence | inhibition, % at 6.8 µM | hit rate 78% among 2,400 | AID 652136;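 active = inhibition above the mean of all tested compounds plus 3 SD, cut at about 3% in these data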
A number is an active result; – = inactive; · = not tested or not shown.

SMILES	NR2E3 ag-1	DAX1 inh-1	NR2E3 ag-2	DAX1 inh-2	JMJD2C inh	SMARCA2 act	DAX1 inh confirm	SF1 mutant ctr
O=c1cccc(-c2ccc3ccccc3c2)o1	·	6.6	·	·	·	–	5.0	3.1
C/C(=N/NC(=O)c1ccncc1)c1ccc(NC(=O)c2ccc(Cl)cc2Cl)cc1	–	5.3	–	–	–	–	–	–
c1ccc(-c2cccc3[nH]cc(-c4ccccc4)c23)cc1	·	–	·	·	·	–	·	·
COC(=O)[C@]12C[C@H](CC(=O)N3CCOCC3)C(=O)N(Cc3cccc4ccccc34)C1=C[C@H](C(C)(C)C)O[C@@H]2C	·	–	·	·	·	–	·	·
CCC(CO)Nc1cccc2c1S(=O)(=O)N(Cc1cn(Cc3ccc(C(F)(F)F)cc3)nn1)Cc1ccccc1O2 (stereo not given)	·	–	·	·	·	–	·	·
COC(=O)[C@]12C[C@H](CC(=O)NCc3ccc(OC)c(OC)c3)C(=O)N(Cc3ccc4c(c3)OCO4)C1=C[C@H](C(C)(C)C)O[C@@H]2C	·	–	·	·	·	–	·	·
O=C(c1ccncc1)N(c1ccc(N2CCOCC2)cc1)C(c1ccccc1)c1nc2ccccc2[nH]1 (stereo not given)	·	5.3	–	·	·	–	7.7	4.9
O=C(O)CSc1ncnc2c1oc1ccccc12	–	–	–	–	–	–	·	·
Cc1ccnc(NC(=O)c2cccc(S(=O)(=O)N3CCCc4ccccc43)c2)c1	–	7.7	–	–	–	–	9.1	6.4
CC(C)C(=O)Nc1ccc(-c2nc3cccnc3o2)cc1	–	4.5	–	–	–	–	12	4.1
COC(=O)[C@]12C[C@H](CC(=O)NCC3CCCCC3)C(=O)N(Cc3ccc(Cl)cc3Cl)C1=C[C@H](C1CCCC1)O[C@@H]2C	·	–	·	·	·	–	·	·
COc1ccc(-c2ccc(NC(=O)c3ccco3)cc2)nn1	–	9.0	–	–	–	–	13	–
Cc1c(C(=O)Nc2ccccn2)oc2ccccc12	–	4.7	–	–	–	–	11	5.8
COc1ccc(C(=O)NCCC2=CCCCC2)cc1	–	5.5	–	–	–	–	10.3	–
COc1ccccc1Cc1c(-c2cccc(Br)c2)nc2ccc(C)cn12	·	–	·	·	·	–	·	·
COc1ccc(Cn2ccnc2SCC(=O)Nc2nnc(C)s2)cc1	–	–	–	–	–	–	·	·
CN(C)c1ccc(N=Nc2nccs2)cc1	·	7.0	–	–	·	–	16	5.9
COC(=O)C1CN(C2CCCC2)CCS(=O)(=O)N1Cc1ccc(C(F)(F)F)cc1 (stereo not given)	·	–	·	·	·	–	·	·
O=C(CSc1nnc(-c2ccccc2)n1-c1ccccc1)NN=Cc1ccc(-c2ccccc2)cc1	·	–	·	·	·	–	·	·
O=C(Nc1cccc2ccccc12)/C(Cl)=C/c1ccccc1	–	–	–	–	–	–	·	·
O=C(C1CCC1)N1CCc2cc(S(=O)(=O)C3CCN(Cc4ccc(F)cc4)CC3)ccc21	·	–	·	·	·	–	·	·
Cc1ccccc1OCC(=O)Nc1cccc(C(=O)O)c1	·	5.0	–	–	·	–	7.9	4.3
CCC1(c2ccc(Cl)cc2)NC(=S)N(c2ccc(C)c(C)c2)N1 (stereo not given)	–	–	–	–	–	–	·	·
COc1cccc(C(=O)NNC(=O)c2ccccc2)c1	·	–	–	–	–	–	·	·
Fc1cccc(Cc2c(-c3ccc(Cl)cc3)nc3ccc(Br)cn23)c1	·	4.7	–	·	·	–	–	–
C(#CC1=CCCCC1)CNCC1CC1	·	–	·	·	·	–	·	·
CC(C)C[C@@H](CN1CCCC1CN1C(=S)NC[C@@H]1Cc1ccc(O)cc1)N1C[C@H](Cc2ccc(O)cc2)N(CC2CCCCCC2)C1=S (stereo not given in full)	·	6.3	–	–	·	–	–	–
Cc1ccc(S(=O)(=O)Nc2cccc(C(=O)NCC3(N4CCCCC4)CCCCC3)c2)cc1F	–	6.2	–	–	–	–	4.6	3.8
Cc1cc(C)c2nc(C(F)(F)F)c(C#N)c(N)c2c1	–	–	–	–	–	–	·	·

Screening results (PubChem)
